From PubChem BioAssay come the findings set out here.

Calls of active or inactive are those of the source.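 The calls were made as follows, unless noted: active = viability at or below 10% of carrier control in both of two separate runs; inconclusive = viability at or below 10% in only one of the two runs; inactive = the rest.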

Assay [1] in a line: reduced viability of SK-BR-3 breast cancer cells – cell-based, 24 h, human, pilot screen (AID 572).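 Also: compound exposure lasted between 18 and 24 h rather than exactly 24 h; 100% = carrier-treated control wells.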 Conditions: SK-BR-3 viability, CellTiter-Glo luminescence, at 10 µM, stronger effect = lower value. Background: ATP-based viability assays read luminescence as a measure of living cells.
Assay [2] in a line: HUVEC growth inhibition – cell-based, human, primary screen (AID 575;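 active = viability at or below 30% in both replicate assays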;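 also: 100% = median of untreated cell wells with 0.1% DMSO on each plate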). Conditions: HUVEC proliferation, CellTiter-Glo luminescence, 72 h; at 10 µM; stronger effect = lower value. The method in brief: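 Material: primary human umbilical vein endothelial cells / Schedule: 72 h exposure, 37 °C, 5% CO2, 30 min RT equilibration / Signal: ATP-based CellTiter-Glo luminescent read / Read-out basis: percent of median DMSO-control luminescence / Control set: 32 DMSO-only cell-control wells (high), 32 MePR drug-control wells (low) per plate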

Assay [3] is described as follows: H69AR cell proliferation blockers – human, duplicate replicates, primary screen (AID 580;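 active = viability at or under a set limit in both replicates, limit being median viability minus 3 SD, cut at about 48% in these data, passing the limit was not always enough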;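 also: 100% = mean luminescence of untreated wells and 0% = no signal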). Conditions: H69AR lung tumor cells viability, ATP luminescence, 72 h; at 10 µM; stronger effect = lower value.
The nature of assay [4]: MRP1 drug-resistance reversers in H69AR cells – cell-based, doxorubicin co-treatment, pilot screen (AID 601;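 active = viability loss from added drug above about 55%, and viability with drug at most 40%, in both replicates, limit read from the data, passing the limit was not always enough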). Conditions: CellTiter-Glo, 72 h, at 10 µM; for differential viability (reversal): stronger effect = higher value.
Assay [5] is described as follows: yeast transport mutant growth inhibition pilot in 384-well plates, post-Golgi transport modulator project (AID 636; in the data active = inhibition above about 31%). Conditions: absorbance 615 nm, about 18 h, stronger effect = higher value.
Assay [6] in a line: growth suppression of yeast trafficking mutant, preliminary HTS, modulators of trafficking downstream of Golgi apparatus project, 1536-format plate, OD 615 nm (AID 637; in the data active = inhibition above about 30%). Conditions: yeast transport mutant growth, absorbance 615 nm, 18 h; stronger effect = higher value.
Where [7] appears, read: H69AR cells + 2 uM doxorubicin, measured here: viability with 2 uM doxorubicin, stronger effect = lower value.
[8] abbreviates: H69AR cells, compound alone cytotoxicity.

Broadly, the viability is a read-out of living cells in per cent, often relative to untreated cells. Usually inhibition stands for the drop in the measured response relative to a control, in per cent.

As to `COC(=O)CSc1nnc(-c2cccs2)n1-c1ccc(Cl)cc1`, the viability in assay [1] was 88% (inactive); in assay [2], 93.8% (inactive); in assay [3] it was 89.8% (inactive); in assay [4] (setting [7]), 83.1%; in assay [4] (setting [8]) it was 89.8%. For the same compound, the differential viability (reversal) in assay [4] (H69AR cells + 2 uM doxorubicin) was 6.75% (inactive). In addition, the inhibition in assay [5] is -8.49% (inactive); in assay [6], -4.68% (inactive).

For the compound `Cc1cccc(NC(=O)C2CCCN(C(=O)Nc3ccccc3)C2)c1C` (centres undefined), the viability was 88% (inactive) in assay [1]; 102% (inactive) in assay [2]; 96.2% (inactive) in assay [3]; 90.8% in assay [4] (setting [7]); 96.2% in assay [4] (setting [8]). Moreover, in assay [4] (H69AR cells + 2 uM doxorubicin), the differential viability (reversal) is 5.37% (inactive). Further, the inhibition in assay [5] was -1.04% (inactive); in assay [6], 3.11% (inactive).

Consider `CCOc1cc(/C=N/n2cnnc2)cc(Br)c1O`, for which the viability in assay [1] was 104% (inactive); in assay [2], 103% (inactive); in assay [3], 83.3% (inactive); in assay [4] (setting [7]), 91.8%; in assay [4] (setting [8]), 83.3%. Besides, the differential viability (reversal) in assay [4] (H69AR cells + 2 uM doxorubicin) was -8.45% (inactive). For the same compound, the inhibition in assay [5] is -2.37% (inactive); in assay [6] it was 8.33% (inactive).

For the compound `Cc1sc2nc3n(c(=O)c2c1C)NC(=O)CC3`, the viability in assay [1] is 104% (inactive); in assay [2], 86.3% (inactive); in assay [3], 94% (inactive); in assay [4] (setting [7]) it was 88.4%; in assay [4] (setting [8]), 94%. Besides, in assay [4] (H69AR cells + 2 uM doxorubicin), the differential viability (reversal) is 5.63% (inactive). The inhibition in assay [5] is -4.79% (inactive); in assay [6] it was 1.82% (inactive).

As for `COc1ccccc1-c1nnc(NC(=O)c2ccc(S(=O)(=O)N(C)Cc3ccccc3)cc2)o1`, the viability in assay [1] is 85% (inactive); in assay [2] it was 23.9% (active); in assay [3] it was 19.2% (active); in assay [4] (setting [7]), 44.3%; in assay [4] (setting [8]), 19.2%. In addition, the differential viability (reversal) in assay [4] (H69AR cells + 2 uM doxorubicin) is -25.1% (inactive). For the same compound, the results for the inhibition in assay [5] and in assay [6] were 1.3% (inactive) and 6.56% (inactive), respectively.

On to `c1ccc(-c2cc(-c3nc(-c4ccccn4)no3)c3ccccc3n2)cc1`, for which the viability was 139% (inactive) in assay [1]; 63.9% (inactive) in assay [2]; 59% (inactive) in assay [3]; 56.3% in assay [4] (setting [7]); 59% in assay [4] (setting [8]). The differential viability (reversal) in assay [4] (H69AR cells + 2 uM doxorubicin) is 2.75% (inactive). In addition, the figures for the inhibition in assay [5] and in assay [6] were -2.7% (inactive) and 8% (inactive), respectively.

For `CCCCc1c(O)nc(N2CCN(Cc3ccccc3)CC2)[nH]c1=O`, the viability in assay [1] was 93% (inactive); in assay [2], 98.8% (inactive); in assay [3], 96.1% (inactive); in assay [4] (setting [7]), 97.8%; in assay [4] (setting [8]) it was 96.1%. The differential viability (reversal) in assay [4] (H69AR cells + 2 uM doxorubicin) was -1.67% (inactive). For the same compound, the inhibition is -7.16% (inactive) in assay [5] and -1.82% (inactive) in assay [6].

Take `C/C(=N\O)C(=O)C(CN1CCCCC1)CN1CCCCC1`: the viability in assay [1] is 116% (inactive); in assay [2], 95.6% (inactive); in assay [3] it was 8.43% (active); in assay [4] (setting [7]) it was 2.52%; in assay [4] (setting [8]), 8.43%. Further, the differential viability (reversal) in assay [4] (H69AR cells + 2 uM doxorubicin) was 5.9% (inactive). Moreover, the results for the inhibition in assay [5] and in assay [6] were 1.95% (inactive) and -7% (inactive), respectively.

For `COc1ccc(N2C(=O)C(Cl)=C(N3CCCC3)C2=O)cc1`, the viability is 97% (inactive) in assay [1]; 86.1% (inactive) in assay [2]; 94.7% (inactive) in assay [3]; 84.8% in assay [4] (setting [7]); 94.7% in assay [4] (setting [8]). Moreover, the differential viability (reversal) in assay [4] (H69AR cells + 2 uM doxorubicin) is 9.9% (inactive). The inhibition in assay [5] was -6.08% (inactive); in assay [6] it was -6.18% (inactive).

As for `O=C(CN1CCN(Cc2ccccc2)CC1)Nc1ccc(Cl)cn1`, the viability in assay [1] was 94% (inactive); in assay [2], 88.8% (inactive); in assay [3] it was 85.1% (inactive); in assay [4] (setting [7]), 86.5%; in assay [4] (setting [8]) it was 85.1%. Moreover, the differential viability (reversal) in assay [4] (H69AR cells + 2 uM doxorubicin) was -1.43% (inactive). Also, the inhibition in assay [5] was -8.08% (inactive); in assay [6], 4.35% (inactive).

As to `C=CCn1c(SCC(=O)Nc2ccc3c(c2)OCO3)nc2ccccc2c1=O`, the viability was 73% (inactive) in assay [1]; 83.9% (inactive) in assay [2]; 84.2% (inactive) in assay [3]; 82.1% in assay [4] (setting [7]); 84.2% in assay [4] (setting [8]). The differential viability (reversal) in assay [4] (H69AR cells + 2 uM doxorubicin) is 2.04% (inactive). The inhibition is -3.84% (inactive) in assay [5] and -1.27% (inactive) in assay [6].

Regarding `Cc1ccc2c(c1C)NC(C(=O)O)C1CC=CC21` (centres undefined), the viability in assay [1] is 91% (inactive); in assay [2], 98.1% (inactive); in assay [3], 98.2% (inactive); in assay [4] (setting [7]), 96.7%; in assay [4] (setting [8]), 98.2%. Further, in assay [4] (H69AR cells + 2 uM doxorubicin), the differential viability (reversal) is 1.46% (inactive). The inhibition was -1.73% (inactive) in assay [5] and -1.09% (inactive) in assay [6].

In the case of `COCC(=O)Nc1c(C(=O)Nc2ccccc2OC)oc2ccccc12`, the viability in assay [1] is 78% (inactive); in assay [2], 59% (inactive); in assay [3] it was 75.1% (inactive); in assay [4] (setting [7]), 82.8%; in assay [4] (setting [8]) it was 75.1%. Moreover, the differential viability (reversal) in assay [4] (H69AR cells + 2 uM doxorubicin) was -7.66% (inactive). Moreover, the inhibition is -8.78% (inactive) in assay [5] and -2.79% (inactive) in assay [6].

For the compound `CCCCOC(=O)Nc1nccs1`, the viability in assay [1] is 101% (inactive); in assay [2], 107% (inactive); in assay [3] it was 103% (inactive); in assay [4] (setting [7]) it was 101%; in assay [4] (setting [8]) it was 103%. In assay [4] (H69AR cells + 2 uM doxorubicin), the differential viability (reversal) was 1.28% (inactive). Moreover, the inhibition in assay [5] is -5.33% (inactive); in assay [6], -3.27% (inactive).

On to `O=C(Cn1c(=O)n(CC2CCCO2)c(=O)c2ccccc21)c1ccccc1` (centres undefined), for which the viability in assay [1] is 121% (inactive); in assay [2], 79.1% (inactive); in assay [3] it was 81.5% (inactive); in assay [4] (setting [7]), 89%; in assay [4] (setting [8]), 81.5%. The differential viability (reversal) in assay [4] (H69AR cells + 2 uM doxorubicin) was -7.53% (inactive). The inhibition in assay [5] was -1.17% (inactive); in assay [6], 6.39% (inactive).

As for `Cc1[nH]nc2c1C(=O)CCC2`, the viability in assay [1] is 105% (inactive); in assay [2] it was 117% (inactive); in assay [3], 101% (inactive); in assay [4] (setting [7]), 96.3%; in assay [4] (setting [8]), 101%. Besides, the differential viability (reversal) in assay [4] (H69AR cells + 2 uM doxorubicin) is 4.79% (inactive). The inhibition in assay [5] is 0.68% (inactive); in assay [6], -0.18% (inactive).

On to `CN(CC(=O)N1CCCc2c1c(=O)oc1ccc(O)cc21)Cc1ccccc1`, for which the viability is 95% (inactive) in assay [1]; 87.6% (inactive) in assay [2]; 90% (inactive) in assay [3]; 93.3% in assay [4] (setting [7]); 90% in assay [4] (setting [8]). In addition, the differential viability (reversal) in assay [4] (H69AR cells + 2 uM doxorubicin) was -3.29% (inactive). In addition, the inhibition is -7.3% (inactive) in assay [5] and 0.36% (inactive) in assay [6].

As to `COCCCn1c(=N)c(C(=O)NCC2CCCO2)cc2c(=O)n3cccc(C)c3nc21` (centres undefined), the viability in assay [1] was 62% (inactive); in assay [2], 93% (inactive); in assay [3], 98.7% (inactive); in assay [4] (setting [7]), 93.3%; in assay [4] (setting [8]) it was 98.7%. In assay [4] (H69AR cells + 2 uM doxorubicin), the differential viability (reversal) is 5.39% (inactive). Further, the inhibition in assay [5] was -6.8% (inactive); in assay [6], 2.18% (inactive).
